Values joined by “and” are separate entries in the source; they are usually repeats but may differ in a detail not shown here. Equal values may be shown once.
Tested on: Fibroblast
Test: Multiplex assay against human fibroblast
Type: toxicity, cell-based
How it was run: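 Cells stained live at seeding with Hoechst33342, BioTracker Green Microtubule Cytoskeleton Dye, MitoTracker Red and Annexin V Alexa Fluor 680 were imaged on a CQ1 microscope at 37°C and 5% CO2 after compound addition. Their classification by CellPathfinder machine-learning gating ran from Hoechst high-intensity objects versus normal cells, to healthy, pyknosed or fragmented nuclei among normal cells, to mitotic or apoptotic among pyknosed cells. Tubulin, mitochondrial-mass and membrane-permeability phenotypes are per cents of healthy-nucleus cells.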

[1] = 12 h, 1 µM, compound concentration 1 uM, replicate 1
[2] = 12 h, 1 µM, compound concentration 1 uM, replicate 2
[3] = 12 h, 10 µM, compound concentration 10 uM, replicate 1
[4] = 12 h, 10 µM, compound concentration 10 uM, replicate 2
[5] = 24 h, 1 µM, compound concentration 1 uM, replicate 1
[6] = 24 h, 1 µM, compound concentration 1 uM, replicate 2
[7] = 24 h, 10 µM, compound concentration 10 uM, replicate 1
[8] = 24 h, 10 µM, compound concentration 10 uM, replicate 2
[9] = 48 h, 10 µM, compound concentration 10 uM, replicate 1
[10] = 48 h, 10 µM, compound concentration 10 uM, replicate 2

CCCS(=O)(=O)Nc1ccc(F)c(C(=O)c2c[nH]c3ncc(Cl)cc23)c1F [PLX-4720]
Population Apoptotic (%) [1]: 55% | Population Fragmented Nuclei (%) [1]: 20% | Population Healthy Nuclei (%) [1]: 62% | Population Hoechst High Intensity Objects (%) [1]: 10% | Population Membrane Permeable-Phenotype (%) [1]: 5% | Population Mitochondria Different-Phenotype (%) [1]: 6% | Population Mitotic Cells (%) [1]: 44% | Population Normal (%) [1]: 89% | Population Pyknosed Nuclei (%) [1]: 17% | Population Tubulin-Different-Phenotype (%) [1]: 14% | Total Cell Count [1]: 234 | Population Apoptotic (%) [2]: 28% | Population Fragmented Nuclei (%) [2]: 56% | Population Healthy Nuclei (%) [2]: 31% | Population Hoechst High Intensity Objects (%) [2]: 29% | Population Membrane Permeable-Phenotype (%) [2]: 22% | Population Mitochondria Different-Phenotype (%) [2]: 11% | Population Mitotic Cells (%) [2]: 71% | Population Normal (%) [2]: 70% | Population Pyknosed Nuclei (%) [2]: 12% | Population Tubulin-Different-Phenotype (%) [2]: 27% | Total Cell Count [2]: 81 | Population Apoptotic (%) [3]: 65% | Population Fragmented Nuclei (%) [3]: 23% | Population Healthy Nuclei (%) [3]: 63% | Population Hoechst High Intensity Objects (%) [3]: 13% | Population Membrane Permeable-Phenotype (%) [3]: 3% | Population Mitotic Cells (%) [3]: 34% | Population Normal (%) [3]: 86% | Population Pyknosed Nuclei (%) [3]: 13% | Population Tubulin-Different-Phenotype (%) [3]: 5% | Total Cell Count [3]: 254 | Population Apoptotic (%) [4]: 60% | Population Fragmented Nuclei (%) [4]: 65% | Population Healthy Nuclei (%) [4]: 26% | Population Hoechst High Intensity Objects (%) [4]: 36% | Population Membrane Permeable-Phenotype (%) [4]: 6% | Population Mitochondria Different-Phenotype (%) [4]: 6% | Population Mitotic Cells (%) [4]: 40% | Population Normal (%) [4]: 63% | Population Pyknosed Nuclei (%) [4]: 8% | Population Tubulin-Different-Phenotype (%) [4]: 0% | Total Cell Count [4]: 95 | Population Apoptotic (%) [5]: 53% | Population Fragmented Nuclei (%) [5]: 25% | Population Healthy Nuclei (%) [5]: 61% | Population Hoechst High Intensity Objects (%) [5]: 11% | Population Membrane Permeable-Phenotype (%) [5]: 7% | Population Mitochondria Different-Phenotype (%) [5]: 10% | Population Mitotic Cells (%) [5]: 46% | Population Normal (%) [5]: 88% | Population Pyknosed Nuclei (%) [5]: 12% | Population Tubulin-Different-Phenotype (%) [5]: 22% | Total Cell Count [5]: 249 | Population Apoptotic (%) [6]: 25% | Population Fragmented Nuclei (%) [6]: 47% | Population Healthy Nuclei (%) [6]: 34% | Population Hoechst High Intensity Objects (%) [6]: 40% | Population Membrane Permeable-Phenotype (%) [6]: 13% | Population Mitochondria Different-Phenotype (%) [6]: 6% | Population Mitotic Cells (%) [6]: 75% | Population Normal (%) [6]: 59% | Population Pyknosed Nuclei (%) [6]: 18% | Population Tubulin-Different-Phenotype (%) [6]: 13% | Total Cell Count [6]: 74 | Population Apoptotic (%) [7]: 70% | Population Fragmented Nuclei (%) [7]: 23% | Population Healthy Nuclei (%) [7]: 63% | Population Hoechst High Intensity Objects (%) [7]: 18% | Population Membrane Permeable-Phenotype (%) [7]: 3% | Population Mitochondria Different-Phenotype (%) [7]: 4% | Population Mitotic Cells (%) [7]: 29% | Population Normal (%) [7]: 81% | Population Pyknosed Nuclei (%) [7]: 12% | Population Tubulin-Different-Phenotype (%) [7]: 1% | Total Cell Count [7]: 271 | Population Apoptotic (%) [8]: 50% | Population Fragmented Nuclei (%) [8]: 64% | Population Healthy Nuclei (%) [8]: 29% | Population Hoechst High Intensity Objects (%) [8]: 31% | Population Membrane Permeable-Phenotype (%) [8]: 10% | Population Mitochondria Different-Phenotype (%) [8]: 10% | Population Mitotic Cells (%) [8]: 50% | Population Normal (%) [8]: 68% | Population Pyknosed Nuclei (%) [8]: 5% | Population Tubulin-Different-Phenotype (%) [8]: 10% | Total Cell Count [8]: 98

CN[C@@H]1C[C@H]2O[C@@](C)([C@@H]1OC)n1c3ccccc3c3c4c(c5c6ccccc6n2c5c31)C(=O)NC4 [STAUROSPORINE]
Population Apoptotic (%) [1]: 75% | Population Fragmented Nuclei (%) [1]: 41% | Population Healthy Nuclei (%) [1]: 14% | Population Hoechst High Intensity Objects (%) [1]: 31% | Population Membrane Permeable-Phenotype (%) [1]: 13% | Population Mitochondria Different-Phenotype (%) [1]: 2% | Population Mitotic Cells (%) [1]: 24% | Population Normal (%) [1]: 68% | Population Pyknosed Nuclei (%) [1]: 43% | Population Tubulin-Different-Phenotype (%) [1]: 10% | Population Apoptotic (%) [2]: 71% | Population Fragmented Nuclei (%) [2]: 48% | Population Healthy Nuclei (%) [2]: 19% | Population Hoechst High Intensity Objects (%) [2]: 46% | Population Membrane Permeable-Phenotype (%) [2]: 47% | Population Mitochondria Different-Phenotype (%) [2]: 11% | Population Mitotic Cells (%) [2]: 28% | Population Normal (%) [2]: 53% | Population Pyknosed Nuclei (%) [2]: 32% | Population Tubulin-Different-Phenotype (%) [2]: 11% | Population Apoptotic (%) [3]: 84% and 63% and 86% | Population Fragmented Nuclei (%) [3]: 30% and 31% and 36% | Population Healthy Nuclei (%) [3]: 9% and 21% and 10% | Population Hoechst High Intensity Objects (%) [3]: 26% and 29% and 21% | Population Mitochondria Different-Phenotype (%) [3]: 0% and 3% and 5% | Population Mitotic Cells (%) [3]: 15% and 36% and 13% | Population Normal (%) [3]: 73% | Population Pyknosed Nuclei (%) [3]: 59% and 46% and 52% | Population Tubulin-Different-Phenotype (%) [3]: 15% and 5% | Population Apoptotic (%) [4]: 77% and 73% | Population Fragmented Nuclei (%) [4]: 48% and 26% and 42% | Population Healthy Nuclei (%) [4]: 14% and 15% and 12% | Population Hoechst High Intensity Objects (%) [4]: 43% and 15% | Population Mitotic Cells (%) [4]: 22% and 26% | Population Normal (%) [4]: 56% and 84% | Population Pyknosed Nuclei (%) [4]: 37% and 57% and 45% | Population Apoptotic (%) [5]: 85% | Population Fragmented Nuclei (%) [5]: 61% | Population Healthy Nuclei (%) [5]: 2% | Population Hoechst High Intensity Objects (%) [5]: 21% | Population Membrane Permeable-Phenotype (%) [5]: 16% | Population Mitochondria Different-Phenotype (%) [5]: 0% | Population Mitotic Cells (%) [5]: 14% | Population Pyknosed Nuclei (%) [5]: 35% | Population Tubulin-Different-Phenotype (%) [5]: 16% | Population Apoptotic (%) [6]: 74% | Population Fragmented Nuclei (%) [6]: 58% | Population Healthy Nuclei (%) [6]: 11% | Population Hoechst High Intensity Objects (%) [6]: 34% | Population Membrane Permeable-Phenotype (%) [6]: 30% | Population Mitochondria Different-Phenotype (%) [6]: 10% | Population Mitotic Cells (%) [6]: 25% | Population Normal (%) [6]: 65% | Population Pyknosed Nuclei (%) [6]: 30% | Population Tubulin-Different-Phenotype (%) [6]: 0% | Population Apoptotic (%) [7]: 92% and 84% and 87% | Population Fragmented Nuclei (%) [7]: 51% and 58% and 59% | Population Healthy Nuclei (%) [7]: 6% and 7% | Population Hoechst High Intensity Objects (%) [7]: 18% and 20% and 22% | Population Membrane Permeable-Phenotype (%) [7]: 30% and 25% and 11% | Population Mitochondria Different-Phenotype (%) [7]: 0% and 3% | Population Mitotic Cells (%) [7]: 7% and 15% and 12% | Population Normal (%) [7]: 81% and 79% and 77% | Population Pyknosed Nuclei (%) [7]: 41% and 34% | Population Apoptotic (%) [8]: 72% and 88% and 77% | Population Healthy Nuclei (%) [8]: 20% and 46% and 37% | Population Hoechst High Intensity Objects (%) [8]: 38% and 27% and 26% | Population Membrane Permeable-Phenotype (%) [8]: 47% and 100% and 92% | Population Mitotic Cells (%) [8]: 27% and 11% and 22% | Population Normal (%) [8]: 61% and 72% and 73% | Population Pyknosed Nuclei (%) [8]: 26% and 36% and 38% | Population Apoptotic (%) [9]: 88% and 84% | Population Fragmented Nuclei (%) [9]: 60% and 64% | Population Healthy Nuclei (%) [9]: 14% and 23% | Population Hoechst High Intensity Objects (%) [9]: 34% and 36% | Population Membrane Permeable-Phenotype (%) [9]: 40% and 37% | Population Mitochondria Different-Phenotype (%) [9]: 6% and 16% | Population Mitotic Cells (%) [9]: 11% and 15% | Population Normal (%) [9]: 65% and 63% | Population Pyknosed Nuclei (%) [9]: 25% and 12% | Population Tubulin-Different-Phenotype (%) [9]: 53% and 54% | Population Apoptotic (%) [10]: 91% and 83% | Population Fragmented Nuclei (%) [10]: 79% and 82% | Population Healthy Nuclei (%) [10]: 10% and 8% | Population Hoechst High Intensity Objects (%) [10]: 44% and 33% | Population Membrane Permeable-Phenotype (%) [10]: 33% and 58% | Population Mitochondria Different-Phenotype (%) [10]: 8% and 0% | Population Mitotic Cells (%) [10]: 8% and 16% | Population Normal (%) [10]: 55% and 66% | Population Pyknosed Nuclei (%) [10]: 10% and 8% | Population Tubulin-Different-Phenotype (%) [10]: 58% and 66%

Reference: ChEMBL document CHEMBL4689842, “EUbOPEN Chemogenomics Library wave 1” (2021)
